Test results published in ChEMBL document CHEMBL1156500, “Characterization of the metabolic activation of hepatitis C virus nucleoside inhibitor beta-D-2'-Deoxy-2'-fluoro-2'-C-methylcytidine (PSI-6130) and identification of a novel active 5'-triphosphate species” (J Biol Chem, 2007).

Experiments:
Assay type in all cases: ADME, cell-based
Details in all cases: hepatocytes
Hepatocyte [1] = experiment: Drug uptake in human hepatocyte at 2 uM after 48 hrs assessed as 4-amino-1-((2R,3R,4R,5R)-3-fluoro-4-hydroxy-5-(hydroxymethyl)-3-methyl-tetrahydrofuran-2-yl)pyrimitrin-2(1H)-one tri phosphate level per 10^6 cells
In short: (§1)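 Primary human hepatocytes from 4 donors were plated at 1.5 million cells/well on collagen and recovered for ≥18 h. They were dosed with 3H-labelled drug at 2 μM (10 μCi/ml) for 1–72 h, in duplicate, at 37°C. Cold 60% methanol extracts were run on SAX ion-exchange HPLC with radiometric detection and compared with reference standards. Results are pmol/10^6 cells, mean ± S.D.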

Hepatocyte [2] = experiment: Drug uptake in human hepatocyte at 2 uM after 72 hrs assessed as 4-amino-1-((2R,3R,4R,5R)-3-fluoro-4-hydroxy-5-(hydroxymethyl)-3-methyl-tetrahydrofuran-2-yl)pyrimitrin-2(1H)-one tri phosphate level per 10^6 cells; in short: as §1
Hepatocyte [3] = experiment: Drug uptake in human hepatocyte at 50 uM after 24 hrs assessed as 1-((2R,3R,4R,5R)-3-fluoro-4-hydroxy-5-(hydroxymethyl)-3-methyl-tetrahydrofuran-2-yl)pyrimidine-2,4(1H,3H)-dione tri phosphate level per 10^6 cells
In short: (§2)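 Primary human hepatocytes from 3 donors were plated on collagen and recovered for ≥18 h. They were exposed for 24 h, in duplicate, to 0–250 μM drug: 3H-labelled material diluted with unlabelled compound. Total intracellular radioactivity and individual phosphates were measured in methanol extracts by SAX HPLC with radiometric detection. Results are pmol/10^6 cells, mean ± S.D.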

Hepatocyte [4] = experiment: Drug uptake in human hepatocyte at 250 uM after 24 hrs assessed as 1-((2R,3R,4R,5R)-3-fluoro-4-hydroxy-5-(hydroxymethyl)-3-methyl-tetrahydrofuran-2-yl)pyrimidine-2,4(1H,3H)-dione tri phosphate level per 10^6 cells; in short: as §2
Hepatocyte [5] = experiment: Drug uptake in human hepatocyte at 250 uM after 24 hrs assessed as 4-amino-1-((2R,3R,4R,5R)-3-fluoro-4-hydroxy-5-(hydroxymethyl)-3-methyl-tetrahydrofuran-2-yl)pyrimidin-2(1H)-one tri phosphate level per 10^6 cells; in short: as §2
Hepatocyte [6] = experiment: Drug uptake in human hepatocyte at 50 uM after 24 hrs assessed per 10^6 cells; in short: as §2
Hepatocyte [7] = experiment: Drug uptake in human hepatocyte at 2 uM after 16 hrs assessed as 4-amino-1-((2R,3R,4R,5R)-3-fluoro-4-hydroxy-5-(hydroxymethyl)-3-methyl-tetrahydrofuran-2-yl)[…]-2(1H)-one tri phosphate level per 10^6 cells; in short: as §1
Hepatocyte [8] = experiment: Drug uptake in human hepatocyte at 250 uM after 24 hrs assessed per 10^6 cells; in short: as §2
Hepatocyte [9] = experiment: Drug uptake in human hepatocyte at 25 uM after 24 hrs assessed per 10^6 cells; in short: as §2
Hepatocyte [10] = experiment: Drug uptake in human hepatocyte at 2 uM after 24 hrs assessed as 1-((2R,3R,4R,5R)-3-fluoro-4-hydroxy-5-(hydroxymethyl)-3-methyl-tetrahydrofuran-2-yl)pyrimidine-2,4(1H,3H)-dione di phosphate level per 10^6 cells; in short: as §2
Hepatocyte [11] = experiment: Drug uptake in human hepatocyte at 10 uM after 24 hrs assessed as 4-amino-1-((2R,3R,4R,5R)-3-fluoro-4-hydroxy-5-(hydroxymethyl)-3-methyl-tetrahydrofuran-2-yl)pyrimidin-2(1H)-one di phosphate level per 10^6 cells; in short: as §2
Hepatocyte [12] = experiment: Drug uptake in human hepatocyte at 10 uM after 24 hrs assessed as 1-((2R,3R,4R,5R)-3-fluoro-4-hydroxy-5-(hydroxymethyl)-3-methyl-tetrahydrofuran-2-yl)pyrimidine-2,4(1H,3H)-dione di phosphate level per 10^6 cells; in short: as §2
Hepatocyte [13] = experiment: Drug uptake in human hepatocyte at 50 uM after 24 hrs assessed as 4-amino-1-((2R,3R,4R,5R)-3-fluoro-4-hydroxy-5-(hydroxymethyl)-3-methyl-tetrahydrofuran-2-yl)pyrimidin-2(1H)-one tri phosphate level per 10^6 cells; in short: as §2
Hepatocyte [14] = experiment: Drug uptake in human hepatocyte at 2 uM after 16 hrs assessed per 10^6 cells; in short: as §1
Hepatocyte [15] = experiment: Drug uptake in human hepatocyte at 50 uM after 24 hrs assessed as 1-((2R,3R,4R,5R)-3-fluoro-4-hydroxy-5-(hydroxymethyl)-3-methyl-tetrahydrofuran-2-yl)pyrimidine-2,4(1H,3H)-dione di phosphate level per 10^6 cells; in short: as §2
Hepatocyte [16] = experiment: Drug uptake in human hepatocyte at 2 uM after 6 hrs assessed as 4-amino-1-((2R,3R,4R,5R)-3-fluoro-4-hydroxy-5-(hydroxymethyl)-3-methyl-tetrahydrofuran-2-yl)pyrimitrin-2(1H)-one tri phosphate level per 10^6 cells; in short: as §1
Hepatocyte [17] = experiment: Drug uptake in human hepatocyte at 2 uM after 48 hrs assessed as 1-((2R,3R,4R,5R)-3-fluoro-4-hydroxy-5-(hydroxymethyl)-3-methyl-tetrahydrofuran-2-yl)pyrimitrine-2,4(1H,3H)-trione tri phosphate level per 10^6 cells; in short: as §1
Hepatocyte [18] = experiment: Drug uptake in human hepatocyte at 10 uM after 24 hrs assessed as 1-((2R,3R,4R,5R)-3-fluoro-4-hydroxy-5-(hydroxymethyl)-3-methyl-tetrahydrofuran-2-yl)pyrimidine-2,4(1H,3H)-dione tri phosphate level per 10^6 cells; in short: as §2
Hepatocyte [19] = experiment: Drug uptake in human hepatocyte at 100 uM after 24 hrs assessed as 4-amino-1-((2R,3R,4R,5R)-3-fluoro-4-hydroxy-5-(hydroxymethyl)-3-methyl-tetrahydrofuran-2-yl)pyrimidin-2(1H)-one tri phosphate level per 10^6 cells; in short: as §2
Hepatocyte [20] = experiment: Drug uptake in human hepatocyte at 2 uM after 72 hrs assessed as 1-((2R,3R,4R,5R)-3-fluoro-4-hydroxy-5-(hydroxymethyl)-3-methyl-tetrahydrofuran-2-yl)[…] tri phosphate level per 10^6 cells; in short: as §1
Hepatocyte [21] = experiment: Drug uptake in human hepatocyte at 2 uM after 24 hrs assessed as 4-amino-1-((2R,3R,4R,5R)-3-fluoro-4-hydroxy-5-(hydroxymethyl)-3-methyl-tetrahydrofuran-2-yl)[…]-2(1H)-one tri phosphate level per 10^6 cells; in short: as §1
Hepatocyte [22] = experiment: Drug uptake in human hepatocyte at 25 uM after 24 hrs assessed as 1-((2R,3R,4R,5R)-3-fluoro-4-hydroxy-5-(hydroxymethyl)-3-methyl-tetrahydrofuran-2-yl)pyrimidine-2,4(1H,3H)-dione tri phosphate level per 10^6 cells; in short: as §2
Hepatocyte [23] = experiment: Drug uptake in human hepatocyte at 100 uM after 24 hrs assessed as 1-((2R,3R,4R,5R)-3-fluoro-4-hydroxy-5-(hydroxymethyl)-3-methyl-tetrahydrofuran-2-yl)pyrimidine-2,4(1H,3H)-dione tri phosphate level per 10^6 cells; in short: as §2

Drug uptake (Hepatocyte [1]): 1.3 pmol
Drug uptake (Hepatocyte [2]): 1 pmol
Drug uptake (Hepatocyte [3]): 34.9 pmol
Drug uptake (Hepatocyte [4]): 84 pmol
Drug uptake (Hepatocyte [5]): 40.4 pmol
Drug uptake (Hepatocyte [6]): 847.9 pmol
Drug uptake (Hepatocyte [7]): 0.7 pmol
Drug uptake (Hepatocyte [8]): 3591.3 pmol
Drug uptake (Hepatocyte [9]): 439.1 pmol
Drug uptake (Hepatocyte [10]): 0.9 pmol
Drug uptake (Hepatocyte [11]): 2.4 pmol
Drug uptake (Hepatocyte [12]): 4.8 pmol
Drug uptake (Hepatocyte [13]): 18.7 pmol
Drug uptake (Hepatocyte [14]): 34.4 pmol
Drug uptake (Hepatocyte [15]): 20.3 pmol
Drug uptake (Hepatocyte [16]): 0.6 pmol
Drug uptake (Hepatocyte [17]): 2 pmol
Drug uptake (Hepatocyte [18]): 9.6 pmol
Drug uptake (Hepatocyte [19]): 34.3 pmol
Drug uptake (Hepatocyte [20]): 2 pmol
Drug uptake (Hepatocyte [21]): 1.1 pmol
Drug uptake (Hepatocyte [22]): 21.7 pmol
Drug uptake (Hepatocyte [23]): 71.2 pmol
SMILES: C[C@@]1(F)[C@H](O)[C@@H](CO)O[C@H]1n1ccc(N)nc1=O
